How the values were obtained:
[1] = target: T1, Protein kinase C alpha type (Homo sapiens, UniProt P17252); assay: Affinity for protein kinase-C alpha (PK-C alpha)
How it was run: (§1)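 Competitive displacement of bound [20-3H]phorbol 12,13-dibutyrate (PDBU) from recombinant single-isozyme PK-Cα in the presence of phosphatidylserine. ID50 was obtained by fitting the inhibition data points to a theoretical noncooperative competition curve.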

[2] = Partition coefficient (logP); type: physicochemical; details: octanol/water
[3] = target: T1, Protein kinase C alpha type; assay: Affinity for protein kinase C alpha; how it was run: as §1

Row | Ki [1] [nM] | logP [2] | Ki [3] [nM] | Compound
1 | 327 | – | – | CC(C)C(C/C=C1/CC([C@H](CO)OC(=O)CC(C(C)C)C(C)C)OC1=O)C(C)C (stereo not given in full)
2 | 1200 | 6.3 | 1200 | CCCCCCCC/C=C1\CC([C@H](CO)OC(=O)CCCCCCCC)OC1=O (stereo not given in full)
3 | 1090 | 6.08 | – | CCCCCCCCC(=O)O[C@@H](CO)C1C/C(=C\CC(C(C)C)C(C)C)C(=O)O1 (stereo not given in full)
4 | 1000 | – | 1000 | CCCCCCCCCCCCCC(=O)O[C@@H](CO)C1CCC(=O)O1 (stereo not given in full)
5 | – | – | 13 | CCCCCCCCC/C=C1/CC(CO)(COC(=O)CC(C)C)OC1=O (stereo not given)
6 | 499 | – | – | CCCCCCCCC(=O)O[C@@H](CO)C1C/C(=C/CC(C(C)C)C(C)C)C(=O)O1 (stereo not given in full)
7 | 1760 | – | 1760 | CCCCCCCC/C=C1/CC([C@H](CO)OC(=O)CCCCCCCC)OC1=O (stereo not given in full)
8 | – | – | 565 | CCCCCCCC/C=C1/CC([C@H](CO)OC(=O)CC(C)C)OC1=O (stereo not given in full)
9 | – | – | 2.3 | CCCCCCCCCC(=O)OCC1(CO)C/C(=C/CC(C)C)C(=O)O1 (stereo not given)
10 | – | – | 579 | CCCCCCCC/C=C1\CC([C@H](CO)OC(=O)CC(C)C)OC1=O (stereo not given in full)
11 | – | – | 24 | CCCCCCC/C=C/CCCCCCC/C=C1/CC(CO)(COC(C)=O)OC1=O (stereo not given)
12 | 679 | 5.86 | – | CC(C)C(C/C=C1\CC([C@H](CO)OC(=O)CC(C(C)C)C(C)C)OC1=O)C(C)C (stereo not given in full)
13 | – | – | 96 | CCCCCCCC/C=C/CCCCCCCC(=O)OCC1(CO)CCC(=O)O1 (stereo not given)
14 | 565 | – | – | CCCCCCCC/C=C1/CC([C@H](CO)OC(=O)CC(C(C)C)C(C)C)OC1=O (stereo not given in full)
